# From ChEMBL document CHEMBL1268902, “9-Dihydroerythromycin ethers as motilin agonists--developing structure-activity relationships for potency and safety” (Bioorg Med Chem, 2010)
# Tests used:
# [1] = Induction of contraction in rabbit smooth muscle; assay type: functional, tissue-based, Oryctolagus cuniculus, Muscle tissue
# How it was run: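 Rabbit smooth muscle contractility assay; EC50 taken as the concentration giving 50% of maximal possible contraction.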
# hERG (KCNH2) [2] = molecular target: T1, hERG (KCNH2) (Homo sapiens, UniProt Q12809); assay: Inhibition of human ERG at 30 uM
# Streptococcus pneumoniae = assay: Antibacterial activity against erythromycin-sensitive Streptococcus pneumoniae ATCC 6301; assay type: functional
# How it was run: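 MIC determined by growth inhibition; routine screening used the highly erythromycin-sensitive strain S. pneumoniae ATCC6301.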
# hERG (KCNH2) [3] = molecular target: T1, hERG (KCNH2); assay: Inhibition of human ERG at 300 uM
# [4] = Induction of contraction in rabbit smooth muscle at EC90 concentration after three cycles of administration and washout measured after 4th dose; assay type: functional, Oryctolagus cuniculus, Muscle tissue
# How it was run: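 Rabbit smooth muscle contractility; drug applied at EC90 concentration through three cycles of administration and washout, tachyphylaxis reported as % contractility response then obtained.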
# T1 sequence (Q12809 whole entry): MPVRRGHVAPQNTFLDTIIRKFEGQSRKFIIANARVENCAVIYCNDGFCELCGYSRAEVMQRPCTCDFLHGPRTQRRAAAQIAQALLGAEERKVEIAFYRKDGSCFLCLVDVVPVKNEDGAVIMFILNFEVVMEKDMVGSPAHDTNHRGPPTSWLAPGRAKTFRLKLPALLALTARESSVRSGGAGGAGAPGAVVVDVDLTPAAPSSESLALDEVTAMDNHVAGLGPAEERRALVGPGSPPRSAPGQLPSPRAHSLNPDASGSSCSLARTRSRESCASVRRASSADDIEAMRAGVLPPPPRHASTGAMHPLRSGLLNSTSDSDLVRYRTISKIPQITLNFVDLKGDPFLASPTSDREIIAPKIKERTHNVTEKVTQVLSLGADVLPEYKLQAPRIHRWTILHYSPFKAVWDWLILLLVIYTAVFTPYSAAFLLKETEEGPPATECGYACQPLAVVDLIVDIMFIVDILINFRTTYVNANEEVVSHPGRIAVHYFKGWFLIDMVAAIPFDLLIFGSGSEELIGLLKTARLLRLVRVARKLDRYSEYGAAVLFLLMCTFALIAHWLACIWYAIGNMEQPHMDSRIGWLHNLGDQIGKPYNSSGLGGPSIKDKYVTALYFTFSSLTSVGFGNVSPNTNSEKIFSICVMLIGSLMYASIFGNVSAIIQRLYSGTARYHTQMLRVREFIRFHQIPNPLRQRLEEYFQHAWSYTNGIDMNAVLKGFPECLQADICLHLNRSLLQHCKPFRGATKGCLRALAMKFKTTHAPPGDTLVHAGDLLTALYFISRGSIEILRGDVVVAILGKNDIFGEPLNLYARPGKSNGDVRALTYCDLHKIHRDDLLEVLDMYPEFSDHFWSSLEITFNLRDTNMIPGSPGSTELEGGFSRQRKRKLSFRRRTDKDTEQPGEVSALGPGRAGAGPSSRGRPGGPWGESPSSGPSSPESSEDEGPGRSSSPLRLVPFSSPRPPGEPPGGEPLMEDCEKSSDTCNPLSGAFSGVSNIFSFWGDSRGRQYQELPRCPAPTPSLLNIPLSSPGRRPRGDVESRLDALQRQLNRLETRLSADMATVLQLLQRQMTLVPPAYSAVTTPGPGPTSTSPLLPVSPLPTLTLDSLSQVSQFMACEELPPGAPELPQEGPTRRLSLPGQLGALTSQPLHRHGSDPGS
EC50 [1] [nM],MIC (Streptococcus pneumoniae) [µg/mL],Structure (SMILES),inhibition at 30 µM (hERG (KCNH2) [2]) [%],inhibition at 300 µM (hERG (KCNH2) [3]) [%],Activity [4] [%]
2300,128,CC[C@H]1OC(=O)[C@H](C)[C@@H](O[C@H]2C[C@@](C)(OC)[C@@H](O)[C@H](C)O2)[C@H](C)[C@@H](O[C@@H]2O[C@H](C)C[C@H](N(C)C(C)C)[C@H]2O)[C@](C)(O)C[C@@H](C)[C@H](OCCN)[C@H](C)[C@@H](O)[C@]1(C)O,25,76,
11,,CC[C@H]1OC(=O)[C@H](C)[C@@H](O[C@H]2C[C@@](C)(OC)C[C@H](C)O2)[C@H](C)[C@@H](O[C@@H]2O[C@H](C)C[C@H](N(C)C(C)C)[C@H]2O)[C@]2(C)CC(C)=C(O2)[C@H](C)C(=O)[C@]1(C)OC,84,100,9
31,> 128,CC[C@H]1OC(=O)[C@H](C)[C@@H](O[C@H]2C[C@@](C)(OC)[C@@H](O)[C@H](C)O2)[C@H](C)[C@@H](O[C@@H]2O[C@H](C)C[C@H](N(C)C(C)C)[C@H]2O)[C@](C)(O)C[C@@H](C)[C@H](OCCNC=O)[C@H](C)[C@@H](O)[C@]1(C)O,8,47,100
48,> 128,CC[C@H]1OC(=O)[C@H](C)[C@@H](O[C@H]2C[C@@](C)(OC)[C@@H](O)[C@H](C)O2)[C@H](C)[C@@H](O[C@@H]2O[C@H](C)C[C@H](N(C)C(C)C)[C@H]2O)[C@](C)(O)C[C@@H](C)[C@H](OCCNC(C)=O)[C@H](C)[C@@H](O)[C@]1(C)O,47,73,94
37,128,CC[C@H]1OC(=O)[C@H](C)[C@@H](O[C@H]2C[C@@](C)(OC)[C@@H](O)[C@H](C)O2)[C@H](C)[C@@H](O[C@@H]2O[C@H](C)C[C@H](N(C)C(C)C)[C@H]2O)[C@](C)(O)C[C@@H](C)[C@H](OCCNC(=O)c2ccc3[nH]cnc3c2)[C@H](C)[C@@H](O)[C@]1(C)O,71,100,94
130,128,CC[C@H]1OC(=O)[C@H](C)[C@@H](O[C@H]2C[C@@](C)(OC)[C@@H](O)[C@H](C)O2)[C@H](C)[C@@H](O[C@@H]2O[C@H](C)C[C@H](N(C)C(C)C)[C@H]2O)[C@](C)(O)C[C@@H](C)[C@H](OCCNC(=O)OC)[C@H](C)[C@@H](O)[C@]1(C)O,40,95,
100,64,CCOC(=O)NCCO[C@@H]1[C@H](C)[C@@H](O)[C@](C)(O)[C@@H](CC)OC(=O)[C@H](C)[C@@H](O[C@H]2C[C@@](C)(OC)[C@@H](O)[C@H](C)O2)[C@H](C)[C@@H](O[C@@H]2O[C@H](C)C[C@H](N(C)C(C)C)[C@H]2O)[C@](C)(O)C[C@H]1C,67,100,
100,> 128,CCNC(=O)NCCO[C@@H]1[C@H](C)[C@@H](O)[C@](C)(O)[C@@H](CC)OC(=O)[C@H](C)[C@@H](O[C@H]2C[C@@](C)(OC)[C@@H](O)[C@H](C)O2)[C@H](C)[C@@H](O[C@@H]2O[C@H](C)C[C@H](N(C)C(C)C)[C@H]2O)[C@](C)(O)C[C@H]1C,20,57,88
220,> 120,CCNC(=S)NCCO[C@@H]1[C@H](C)[C@@H](O)[C@](C)(O)[C@@H](CC)OC(=O)[C@H](C)[C@@H](O[C@H]2C[C@@](C)(OC)[C@@H](O)[C@H](C)O2)[C@H](C)[C@@H](O[C@@H]2O[C@H](C)C[C@H](N(C)C(C)C)[C@H]2O)[C@](C)(O)C[C@H]1C,36,88,
210,128,CCCNC(=S)NCCO[C@@H]1[C@H](C)[C@@H](O)[C@](C)(O)[C@@H](CC)OC(=O)[C@H](C)[C@@H](O[C@H]2C[C@@](C)(OC)[C@@H](O)[C@H](C)O2)[C@H](C)[C@@H](O[C@@H]2O[C@H](C)C[C@H](N(C)C(C)C)[C@H]2O)[C@](C)(O)C[C@H]1C,53,100,
240,> 128,CC[C@H]1OC(=O)[C@H](C)[C@@H](O[C@H]2C[C@@](C)(OC)[C@@H](O)[C@H](C)O2)[C@H](C)[C@@H](O[C@@H]2O[C@H](C)C[C@H](N(C)C(C)C)[C@H]2O)[C@](C)(O)C[C@@H](C)[C@H](OCCNS(C)(=O)=O)[C@H](C)[C@@H](O)[C@]1(C)O,12,79,94
2000,64,CC[C@H]1OC(=O)[C@H](C)[C@@H](O[C@H]2C[C@@](C)(OC)[C@@H](O)[C@H](C)O2)[C@H](C)[C@@H](O[C@@H]2O[C@H](C)C[C@H](N(C)C(C)C)[C@H]2O)[C@](C)(O)C[C@@H](C)[C@H](OCCNC(C)C)[C@H](C)[C@@H](O)[C@]1(C)O,40,93,
3600,,CC[C@H]1OC(=O)[C@H](C)[C@@H](O[C@H]2C[C@@](C)(OC)[C@@H](O)[C@H](C)O2)[C@H](C)[C@@H](O[C@@H]2O[C@H](C)C[C@H](N(C)C(C)C)[C@H]2O)[C@](C)(O)C[C@@H](C)[C@H](OCCNC(=N)N)[C@H](C)[C@@H](O)[C@]1(C)O,,,
480,128,CC[C@H]1OC(=O)[C@H](C)[C@@H](O[C@H]2C[C@@](C)(OC)[C@@H](O)[C@H](C)O2)[C@H](C)[C@@H](O[C@@H]2O[C@H](C)C[C@H](N(C)C(C)C)[C@H]2O)[C@](C)(O)C[C@@H](C)[C@H](OCc2csc(C)n2)[C@H](C)[C@@H](O)[C@]1(C)O,63,100,
290,128,CC[C@H]1OC(=O)[C@H](C)[C@@H](O[C@H]2C[C@@](C)(OC)[C@@H](O)[C@H](C)O2)[C@H](C)[C@@H](O[C@@H]2O[C@H](C)C[C@H](N(C)C(C)C)[C@H]2O)[C@](C)(O)C[C@@H](C)[C@H](OCc2nccs2)[C@H](C)[C@@H](O)[C@]1(C)O,61,100,
110,128,CC[C@H]1OC(=O)[C@H](C)[C@@H](O[C@H]2C[C@@](C)(OC)[C@@H](O)[C@H](C)O2)[C@H](C)[C@@H](O[C@@H]2O[C@H](C)C[C@H](N(C)C(C)C)[C@H]2O)[C@](C)(O)C[C@@H](C)[C@H](OCc2cc(C)on2)[C@H](C)[C@@H](O)[C@]1(C)O,45,90,78
420,128,CC[C@H]1OC(=O)[C@H](C)[C@@H](O[C@H]2C[C@@](C)(OC)[C@@H](O)[C@H](C)O2)[C@H](C)[C@@H](O[C@@H]2O[C@H](C)C[C@H](N(C)C(C)C)[C@H]2O)[C@](C)(O)C[C@@H](C)[C@H](OCc2ccncc2)[C@H](C)[C@@H](O)[C@]1(C)O,68,100,
54,128,CC[C@H]1OC(=O)[C@H](C)[C@@H](O[C@H]2C[C@@](C)(OC)[C@@H](O)[C@H](C)O2)[C@H](C)[C@@H](O[C@@H]2O[C@H](C)C[C@H](N(C)C(C)C)[C@H]2O)[C@](C)(O)C[C@@H](C)[C@H](OCc2nc[nH]n2)[C@H](C)[C@@H](O)[C@]1(C)O,8,40,97
63,,CC[C@H]1OC(=O)[C@H](C)[C@@H](O[C@H]2C[C@@](C)(OC)[C@@H](O)[C@H](C)O2)[C@H](C)[C@@H](O[C@@H]2O[C@H](C)C[C@H](N(C)C(C)C)[C@H]2O)[C@](C)(O)C[C@@H](C)[C@H](OCc2c[nH]cn2)[C@H](C)[C@@H](O)[C@]1(C)O,48,98,
58,128,CC[C@H]1OC(=O)[C@H](C)[C@@H](O[C@H]2C[C@@](C)(OC)[C@@H](O)[C@H](C)O2)[C@H](C)[C@@H](O[C@@H]2O[C@H](C)C[C@H](N(C)C(C)C)[C@H]2O)[C@](C)(O)C[C@@H](C)[C@H](OCC(=O)NC)[C@H](C)[C@@H](O)[C@]1(C)O,,,89
7,,"CC[C@H]1OC(=O)[C@H](C)[C@@H](O[C@H]2C[C@@](C)(OC)CC(C)O2)[C@H](C)[C@@H](O[C@@H]2O[C@H](C)C[C@H](N(C)CC)[C@H]2O)C2(C)CC(C)=C(O2)[C@H](C)[C@@H](O)[C@H]1C (single isomer, unassigned)",,,22
260,,CC[C@H]1OC(=O)[C@H](C)[C@@H](O[C@H]2C[C@@](C)(OC)[C@@H](O)[C@H](C)O2)[C@H](C)[C@@H](O[C@@H]2O[C@H](C)C[C@H](N(C)C(C)C)[C@H]2O)[C@](C)(O)C[C@@H](C)[C@H](O)[C@H](C)[C@@H](O)[C@]1(C)O [3 9-DIHYDRO-N-DESMETHYL-N-ISOPROPYLERYTHROMYCIN A],,,85
1200,,CC[C@H]1OC(=O)[C@H](C)[C@@H](O[C@H]2C[C@@](C)(OC)[C@@H](O)[C@H](C)O2)[C@H](C)[C@@H](O[C@@H]2O[C@H](C)C[C@H](N(C)C)[C@H]2O)[C@](C)(O)C[C@@H](C)C(=O)[C@H](C)[C@@H](O)[C@]1(C)O [ERYTHROMYCIN],,,97
